Among the data in ChEMBL document CHEMBL1132569 are Cooperativity and Affinity values, retold here.

Bounds are passed on as bounds.

For assay [1], the target named is Muscarinic acetylcholine receptor M3 (Homo sapiens) (UniProt P20309). Put plainly: Cooperativity with NMS at human muscarinic acetylcholine receptor M3. The essentials:
(§1)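 Equilibrium ³H-NMS binding in CHO membranes expressing human m1–m5 receptors was measured with and without ACh, alone and with three agent concentrations. Data were converted to affinity ratios, meaning apparent primary-ligand affinity with agent divided by affinity without it.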

The target in assay [2] is T1, Muscarinic acetylcholine receptor M1 (Homo sapiens) (UniProt P11229).
T1 sequence (whole entry): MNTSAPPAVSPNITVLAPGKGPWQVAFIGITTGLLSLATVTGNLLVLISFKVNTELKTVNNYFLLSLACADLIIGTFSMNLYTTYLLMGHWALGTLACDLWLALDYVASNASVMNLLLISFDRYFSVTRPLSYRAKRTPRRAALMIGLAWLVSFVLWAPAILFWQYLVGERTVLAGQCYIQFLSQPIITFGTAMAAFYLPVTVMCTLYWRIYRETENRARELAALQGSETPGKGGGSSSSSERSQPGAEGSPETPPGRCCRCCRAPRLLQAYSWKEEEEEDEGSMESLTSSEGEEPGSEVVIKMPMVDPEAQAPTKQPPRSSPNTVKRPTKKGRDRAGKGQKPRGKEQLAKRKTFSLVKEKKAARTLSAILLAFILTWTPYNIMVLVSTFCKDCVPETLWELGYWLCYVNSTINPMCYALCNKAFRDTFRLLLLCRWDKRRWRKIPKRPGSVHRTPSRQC
As to the kind of experiment: Binding affinity at the NMS liganded human muscarinic acetylcholine receptor M1 was estimated as log affinity (log1/M). The essentials:
(§2)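 Equilibrium runs were ≥2 h with 2 × 10⁻⁴ M GTP and 0.1–0.7 nM ³H-NMS. Nonspecific binding was defined with 10⁻⁶ M QNB, and bound ligand was filtered and counted. Log affinities came from semiquantitative plus off-rate, quantitative equilibrium, or nonequilibrium assays, fitted by nonlinear least squares to the allosteric ternary complex model.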

For assay [3], the target named is T2, Muscarinic acetylcholine receptor M2 (Homo sapiens) (UniProt P08172).
T2 sequence (whole entry): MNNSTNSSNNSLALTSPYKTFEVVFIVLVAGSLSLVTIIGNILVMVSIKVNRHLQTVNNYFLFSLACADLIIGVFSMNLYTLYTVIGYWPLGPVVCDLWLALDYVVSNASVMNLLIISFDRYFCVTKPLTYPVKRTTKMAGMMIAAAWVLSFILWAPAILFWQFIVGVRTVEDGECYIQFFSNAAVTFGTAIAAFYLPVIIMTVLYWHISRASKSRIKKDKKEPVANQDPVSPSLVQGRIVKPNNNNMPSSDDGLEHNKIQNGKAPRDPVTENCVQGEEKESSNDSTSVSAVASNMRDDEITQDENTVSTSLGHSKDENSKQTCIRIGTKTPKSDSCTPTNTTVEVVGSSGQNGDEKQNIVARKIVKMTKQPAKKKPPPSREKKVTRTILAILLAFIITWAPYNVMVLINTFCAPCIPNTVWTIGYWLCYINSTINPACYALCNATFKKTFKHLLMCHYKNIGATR
Put plainly: Cooperativity with acetylcholine at human muscarinic acetylcholine receptor M2. The essentials: as §1

Assay [4] deals with T3, Muscarinic acetylcholine receptor M4 (Homo sapiens) (UniProt P08173).
T3 sequence (whole entry): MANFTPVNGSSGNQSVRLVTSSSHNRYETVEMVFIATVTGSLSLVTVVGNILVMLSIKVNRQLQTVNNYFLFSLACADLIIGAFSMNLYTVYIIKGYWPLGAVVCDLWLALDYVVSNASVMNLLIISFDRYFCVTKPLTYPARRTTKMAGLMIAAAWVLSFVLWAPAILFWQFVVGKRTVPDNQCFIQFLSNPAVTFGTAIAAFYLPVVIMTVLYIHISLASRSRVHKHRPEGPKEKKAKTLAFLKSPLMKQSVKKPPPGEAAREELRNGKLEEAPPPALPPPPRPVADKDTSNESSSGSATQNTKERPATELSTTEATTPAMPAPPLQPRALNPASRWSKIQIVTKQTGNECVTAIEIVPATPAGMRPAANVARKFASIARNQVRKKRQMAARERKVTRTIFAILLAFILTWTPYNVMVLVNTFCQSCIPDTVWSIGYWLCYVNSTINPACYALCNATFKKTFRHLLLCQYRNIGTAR
As to the kind of experiment: Cooperativity with NMS at human muscarinic acetylcholine receptor M4. The essentials:
as §1

Assay [5] addresses Muscarinic acetylcholine receptor M3 (Homo sapiens) (UniProt P20309). As to the kind of experiment: Cooperativity with acetylcholine at human muscarinic acetylcholine receptor M3. The essentials: as §1
For assay [6], the target named is T2, Muscarinic acetylcholine receptor M2 (Homo sapiens). As to the kind of experiment: Binding affinity at the unliganded human muscarinic acetylcholine receptor M2 was estimated as log affinity (log1/M). The essentials:
as §2

For assay [7], the target named is T1, Muscarinic acetylcholine receptor M1 (Homo sapiens). As to the kind of experiment: Binding affinity at the unliganded human muscarinic acetylcholine receptor M1 was estimated as log affinity (log1/M). The essentials: as §2
Assay [8] has the same target. Put plainly: Cooperativity with acetylcholine at human muscarinic acetylcholine receptor M1. The essentials:
as §1

In assay [9] the target is T3, Muscarinic acetylcholine receptor M4 (Homo sapiens). Put plainly: Binding affinity at the NMS liganded human muscarinic acetylcholine receptor M4 was estimated as log affinity (log1/M). The essentials:
as §2

Assay [10] shares this target. As to the kind of experiment: Cooperativity with acetylcholine at human muscarinic acetylcholine receptor M4. The essentials:
as §1

Assay [11] concerns the target Muscarinic acetylcholine receptor M3 (Homo sapiens) (UniProt P20309). Put plainly: Binding affinity at the NMS liganded human muscarinic acetylcholine receptor M3 was estimated as log affinity (log1/M). The essentials: as §2
Assay [12] addresses T3, Muscarinic acetylcholine receptor M4 (Homo sapiens). Put plainly: Binding affinity at the unliganded human muscarinic acetylcholine receptor M4 was estimated as log affinity (log1/M). The essentials:
as §2

Assay [13] concerns the target T1, Muscarinic acetylcholine receptor M1 (Homo sapiens). As to the kind of experiment: Cooperativity with NMS at human muscarinic acetylcholine receptor M1. The essentials:
as §1

Assay [14] concerns the target T2, Muscarinic acetylcholine receptor M2 (Homo sapiens). As to the kind of experiment: Binding affinity at the NMS liganded human muscarinic acetylcholine receptor M2 was estimated as log affinity (log1/M). The essentials:
as §2

Assay [15] has as its target Muscarinic acetylcholine receptor M3 (Homo sapiens) (UniProt P20309). As to the kind of experiment: Binding affinity at the unliganded human muscarinic acetylcholine receptor M3 was estimated as log affinity (log1/M). The essentials: as §2
Assay [16] has as its target T2, Muscarinic acetylcholine receptor M2 (Homo sapiens). As to the kind of experiment: Cooperativity with NMS at human muscarinic acetylcholine receptor M2. The essentials:
as §1

Chain of Muscarinic acetylcholine receptor M3 (Homo sapiens) (P20309 whole entry, looked up): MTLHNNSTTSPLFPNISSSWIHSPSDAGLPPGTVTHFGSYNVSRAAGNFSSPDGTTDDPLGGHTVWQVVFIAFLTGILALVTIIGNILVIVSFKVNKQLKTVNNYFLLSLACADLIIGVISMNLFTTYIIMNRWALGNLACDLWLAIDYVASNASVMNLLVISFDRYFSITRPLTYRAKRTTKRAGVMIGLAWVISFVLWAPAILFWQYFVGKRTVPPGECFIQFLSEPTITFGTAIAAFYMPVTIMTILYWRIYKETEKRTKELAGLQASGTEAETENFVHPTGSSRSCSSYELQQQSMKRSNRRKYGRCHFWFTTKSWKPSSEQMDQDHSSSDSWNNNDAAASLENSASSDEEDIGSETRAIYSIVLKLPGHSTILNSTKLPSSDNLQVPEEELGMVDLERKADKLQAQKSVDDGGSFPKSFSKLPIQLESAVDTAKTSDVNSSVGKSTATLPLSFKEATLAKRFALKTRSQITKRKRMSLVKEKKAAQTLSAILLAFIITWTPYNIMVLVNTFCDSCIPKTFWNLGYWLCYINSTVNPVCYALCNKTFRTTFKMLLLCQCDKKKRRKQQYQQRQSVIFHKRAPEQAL

Regarding `C=CC[N+]12CC[C@@]34c5ccccc5N5/C=C6/[C@H]7C[C@H]8[C@@]9(CC[N@@+]8(CC=C)C/C7=C/CO)c7ccccc7N(/C=C(/[C@@H](C[C@@H]31)/C(=C\CO)C2)[C@H]54)[C@@H]69` (stereo partly drawn), the Cooperativity is 0.8 in [1]; below 0.2 in [3]; 1.19 in assay [4]; 0.8 in assay [5]; below 0.2 in assay [8]; below 0.2 in assay [10]. In addition, the Cooperativity is 0.8 in [13] and above 2 in [16]. The Affinity in assay [2] was 4.5; in assay [6], 6; in assay [7], 4.9; in assay [9], 4.7; in [11], 3.5; in assay [12], 4.7. The Affinity in assay [14] is 6.5; in assay [15], below 4.
Consider `O=C1C[C@@H]2OCC=C3C[N+]4(Cc5ccc([N+](=O)[O-])cc5)CC[C@]56c7ccccc7N1[C@H]5[C@H]2[C@H]3C[C@@H]64` (stereo partly drawn), for which the Cooperativity in assay [1] was 1.19; in [3], below 0.2; in [4], above 2; in [5], 0.8; in assay [8] it was 0.8; in [10] it was below 0.2. For the same molecule, the Cooperativity in [13] and in assay [16] was above 2 in each case. Moreover, the Affinity in assay [2] is 5.3; in assay [6], 4.8; in [7], below 4.8; in assay [9] it was 5.4; in assay [11], 4.6; in assay [12] it was 5. The Affinity in [14] was 5.6; in [15] it was 4.6.
As to `N#CC[N+]12CC[C@@]34c5ccccc5N5C(=O)C[C@@H]6OCC=C(C1)[C@H](C[C@@H]32)[C@@H]6[C@H]54` (stereo partly drawn), the Cooperativity in assay [1] was 2; in [3] it was below 0.2; in assay [4] it was above 2; in [5], 0.8; in [8], 0.8; in assay [10] it was 0.8. Besides, the results for the Cooperativity in assay [13] and in assay [16] were 2 and above 2, respectively. For the same molecule, the Affinity in assay [2] is 4.3; in [6] it was 4.5; in assay [7] it was below 4; in assay [9], 4.8; in [11], 4.2; in [12] it was below 4.4. For the same molecule, the Affinity in [14] was 5.1; in assay [15], below 3.9.
`O=C1C[C@@H]2OCC=C3C[N+]4(CC5CCCCC5)CC[C@]56c7ccccc7N1[C@H]5[C@H]2[C@H]3C[C@@H]64` (stereo partly drawn): the Cooperativity is 2 in assay [1]; below 0.2 in [3]; 2 in assay [4]; below 0.2 in assay [5]; below 0.2 in [8]; below 0.2 in [10]. Further, the Cooperativity is 2 in assay [13] and above 2 in [16]. Besides, the Affinity in [2] is 4.8; in assay [6], below 4.9; in assay [7] it was below 4.6; in assay [9], 4.8; in [11], 4.1; in assay [12] it was 4.5. Moreover, the values for the Affinity in [14] and in [15] were 5.5 and 4, respectively.
Take `C[N+]12CC[C@@]34c5ccccc5N5C(=O)C[C@@H]6OCC=C(C1)[C@H](C[C@@H]32)[C@@H]6[C@H]54` (stereo partly drawn): the Cooperativity in assay [1] is 2; in [3] it was below 0.2; in assay [4], above 2; in [5], 0.8; in assay [8] it was 0.8; in assay [10] it was below 0.2. The Cooperativity in assay [13] and in [16] was above 2 in each case. The Affinity in assay [2] is 4.5; in [6], 4.4; in [7] it was below 4.1; in assay [9], 4.7; in assay [11] it was 4.1; in [12], 4.1. The Affinity in assay [14] is 5.1; in assay [15], below 4.
Turning to `O=C1C[C@@H]2OCC=C3C[N+]4(Cc5cccc([N+](=O)[O-])c5)CC[C@]56c7ccccc7N1[C@H]5[C@H]2[C@H]3C[C@@H]64` (stereo partly drawn), the Cooperativity in assay [1] is 2; in assay [3] it was 0.8; in [4] it was above 2; in [5] it was 0.8; in assay [8], 0.8; in assay [10], 0.8. The Cooperativity in [13] is 2; in assay [16], above 2. Also, the Affinity was 5.1 in assay [2]; below 5.4 in assay [6]; below 4.9 in assay [7]; 5.6 in [9]; 4.8 in assay [11]; below 5.2 in [12]. Moreover, the values for the Affinity in assay [14] and in assay [15] were 6 and below 4.7, respectively.
For the molecule `C=CC[N+]12CC[C@@]34c5ccccc5N5C(=O)C[C@@H]6OCC=C(C1)[C@H](C[C@@H]32)[C@@H]6[C@H]54` (stereo partly drawn), the Cooperativity in [1] is 1.19; in assay [3], below 0.2; in [4] it was 1.19; in assay [5], below 0.2; in [8], below 0.2; in assay [10], 0.8. The Cooperativity in assay [13] is 1.19; in assay [16] it was above 2. Also, the Affinity in assay [2] is 4.7; in assay [6], 5.3; in assay [7] it was 4.7; in assay [9] it was 5; in assay [11], 4.6; in [12] it was 5. For the same molecule, the Affinity in assay [14] is 5.9; in [15] it was 4.6.
Consider `O=C1C[C@@H]2OCC=C3C[N+]4(Cc5ccc6ccccc6c5)CC[C@]56c7ccccc7N1[C@H]5[C@H]2[C@H]3C[C@@H]64` (stereo partly drawn), for which the Cooperativity is 2 in assay [1]; below 0.2 in assay [3]; 2 in assay [4]; 0.8 in [5]; 0.8 in assay [8]; 0.8 in [10]. Besides, the values for the Cooperativity in [13] and in [16] were 2 and above 2, respectively. Also, the Affinity was 5.5 in [2]; 5.5 in assay [6]; below 5.3 in assay [7]; 5.9 in [9]; 6 in assay [11]; below 5.6 in assay [12]. Moreover, the Affinity in assay [14] is 6.1; in assay [15] it was below 5.8.
